Active and inactive are the calls of the source. No cut-off for these calls is given here.
How the values were obtained:
Format in all cases: cell-based
[1] = target: T1, von Hippel-Lindau disease tumor suppressor-SARS-Cov-2 polyprotein (Severe acute respiratory syndrome coronavirus 2) (UniProt P40337+P0DTD1); experiment: PROTAC activity at human VHL/FLAG-nsp4-tagged SARS CoV-2 MPro overexpressed in HEK293T cells assessed as protein degradation at 25 uM pretreated for 2 hrs followed by viral protein transfection measured after 24 hrs by Western blot analysis; conditions: time 26.0 hrs
T1 sequence (P40337 whole entry, looked up, other chains not shown): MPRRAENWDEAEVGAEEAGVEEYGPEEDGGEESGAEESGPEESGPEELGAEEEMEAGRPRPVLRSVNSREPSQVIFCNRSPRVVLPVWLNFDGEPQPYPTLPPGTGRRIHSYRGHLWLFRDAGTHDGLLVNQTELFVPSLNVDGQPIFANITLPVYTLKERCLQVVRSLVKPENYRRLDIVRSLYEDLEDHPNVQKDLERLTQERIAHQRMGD
In short: (§1)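 293T cells pretreated 2 h with compound (1–25 µM) or 0.1% DMSO, then transfected with FLAG-nsp4-Mpro plasmid and kept 24 h with compound. Western blot for Mpro with β-actin loading control. Densitometry from 2–3 independent experiments; DC50 by nonlinear regression, plus % degradation at the top concentration.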

[2] = target: Replicase polyprotein 1ab (Severe acute respiratory syndrome coronavirus 2) (UniProt P0DTD1); experiment: Effect on catalytic activity of FLAG-nsp4-tagged SARS CoV-2 MPro overexpressed in HEK293T cells by FRET assay
[3] = target: T1, von Hippel-Lindau disease tumor suppressor-SARS-Cov-2 polyprotein (Severe acute respiratory syndrome coronavirus 2); experiment: (§2) PROTAC activity at human VHL/FLAG-nsp4-tagged SARS CoV-2 MPro overexpressed in HEK293T cells assessed as protein degradation pretreated for 2 hrs followed by viral protein transfection measured after 24 hrs by Western blot analysis; conditions: time 26.0 hrs; in short: as §1
[4] = target: Replicase polyprotein 1ab (Severe acute respiratory syndrome coronavirus 2) (UniProt P0DTD1); experiment: Effect on catalytic activity of FLAG-nsp4-tagged SARS CoV-2 MPro overexpressed in HEK293T cells pretreated for 2 hrs followed by viral protein transfection measured after 24 hrs by Western blot analysis; conditions: time 26.0 hrs
In short: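 293T cells pretreated 2 h, then transfected with FLAG-nsp4-Mpro plasmid and kept 24 h with compound. Western blot with anti-Mpro antibody reads cleavage: release of ~34 kDa mature Mpro versus the uncleaved upper band.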

[5] = target: T1, von Hippel-Lindau disease tumor suppressor-SARS-Cov-2 polyprotein (Severe acute respiratory syndrome coronavirus 2); experiment: PROTAC activity at human VHL/FLAG-nsp4-tagged SARS CoV-2 MPro overexpressed in HEK293T cells assessed as protein degradation at 25 uM pretreated for 2 hrs followed by viral protein transfection measured after 24 hrs by Western blot analysis relative to control; conditions: time 26.0 hrs; in short: as §1
[6] = target: T1, von Hippel-Lindau disease tumor suppressor-SARS-Cov-2 polyprotein (Severe acute respiratory syndrome coronavirus 2); experiment: PROTAC activity at human VHL/FLAG-nsp4-tagged SARS CoV-2 MPro overexpressed in HEK293T cells assessed as protein degradation at 25 uM pretreated for 2 hrs followed by viral protein transfection measured after 24 hrs in presence of VH298 by Western blot analysis; conditions: time 26.0 hrs
In short: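 293T cells pretreated with compound at 25 µM, with or without 50 µM VHL inhibitor VH298. Cells then transfected to express FLAG-nsp4-Mpro and collected 24 h post-transfection. Mpro detected by Western blot, β-actin as loading control.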

[7] = target: von Hippel-Lindau disease tumor suppressor-SARS-Cov-2 polyprotein (Severe acute respiratory syndrome coronavirus 2, UniProt P40337+P0DTD1); experiment: as §2; in short: as §1
von Hippel-Lindau disease tumor suppressor-SARS-Cov-2 polyprotein, sequence (P40337 whole entry, other chains not shown): as the sequence (P40337 whole entry, looked up, other chains not shown) above

Structure (SMILES)	Activity [1]	Activity [2]	Activity [3]	Activity [4]	Activity [5] [%]	Activity [6]	DC50 [7] [µM]
COc1ccc2c(c1)c(CC(=O)NCCN1CCN(C(=O)CCC(=O)N[C@H](C(=O)N3C[C@@H](O)C[C@H]3C(=O)N[C@@H](C)c3ccc(-c4scnc4C)cc3)C(C)(C)C)CC1)c(C)n2C(=O)c1ccc(Cl)cc1	inactive	–	–	–	–	–	–
COc1ccc2c(c1)c(CC(=O)NCCCCCCC(=O)N[C@H](C(=O)N1C[C@H](O)C[C@H]1C(=O)N[C@@H](C)c1ccc(-c3scnc3C)cc1)C(C)(C)C)c(C)n2C(=O)c1ccc(Cl)cc1	–	inactive	Dose-Dependent Effect	inactive	–	–	–
COc1ccc2c(c1)c(CC(=O)NCCN1CCN(C(=O)CCC(=O)N[C@H](C(=O)N3C[C@H](O)C[C@H]3C(=O)N[C@@H](C)c3ccc(-c4scnc4C)cc3)C(C)(C)C)CC1)c(C)n2C(=O)c1ccc(Cl)cc1	–	inactive	–	inactive	67	inactive	18.1
COc1ccc2c(c1)c(CC(=O)N1CCN(CC(=O)N[C@H](C(=O)N3C[C@H](O)C[C@H]3C(=O)N[C@@H](C)c3ccc(-c4scnc4C)cc3)C(C)(C)C)CC1)c(C)n2C(=O)c1ccc(Cl)cc1	–	inactive	–	inactive	72	inactive	7.3
